pEC50, pIC50: −log10 of the molar value. Converted amounts (≈) assume the structure as drawn.
What was measured:
[1] = Inhibition of HCV genotype 1a H77 NS5B RNA dependent RNA polymerase assessed as reduction in [3H]UTP incorporation in to RNA preincubated for 15 mins followed by [3H]UTP addition measured after 3 hrs by microbeta scintillation counting method; design: species or system Hepatitis C virus (isolate H77)
Method in brief: (§1)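 NS5B polymerase from genotype 1a (H77) or 1b (BK); formation of RNA product measured as 3H-UTP incorporation by scintillation counting; IC50 calculated with a standard IC50 equation.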

[2] = Inhibition of HCV genotype 1b BK NS5B RNA dependent RNA polymerase assessed as reduction in [3H]UTP incorporation in to RNA preincubated for 15 mins followed by [3H]UTP addition measured after 3 hrs by microbeta scintillation counting method; design: species or system Hepatitis C virus (isolate BK); method in brief: as §1
Hepatitis C virus [3] = assay: Antiviral activity against HCV genotype 1b Con1 infected in human HuH7 cells harboring HCV subgenomic bicistronic replicon after 3 days by luciferase reporter gene assay; type: functional, cell-based, Hepacivirus hominis; conditions: genotype 1b Con1, Huh-7, 72 h
Method in brief: (§2)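 Subgenomic genotype 1a (H77) or 1b (Con1) replicons carrying firefly luciferase, transfected into Huh-7 cells. Replication inhibition was read as luciferase level in cell lysate on a luminometer and reported as EC50. Runs were done without human plasma or with 40% human plasma added, to assess inhibitor–protein binding.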

Hepatitis C virus [4] = assay: Antiviral activity against HCV genotype 1b Con1 infected in human HuH7 cells harboring HCV subgenomic bicistronic replicon after 3 days in presence of 40% human plasma by luciferase reporter gene assay; type: functional, cell-based, Hepacivirus hominis; conditions: genotype 1b Con1, Huh-7, 72 h; method in brief: as §2
[5] = Passive permeability of the compound by PAMPA; type: physicochemical; conditions: read-out: permeability
[6] = Aqueous solubility of the compound at pH 7.2; type: physicochemical; conditions: buffer
[7] = Stability in human liver microsomes assessed as parent compound remaining after 30 mins; type: ADME, microsome; conditions: read-out: Stability
Method in brief: (§3)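 Compound incubated 30 min with human or rat liver microsomes; percent of parent compound remaining reported.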

[8] = Stability in rat liver microsomes assessed as parent compound remaining after 30 mins; type: ADME, microsome; conditions: read-out: Stability; method in brief: as §3
[9] = Plasma clearance in Sprague-Dawley rat at 5 mg/kg, iv; type: ADME, organism-based
Method in brief: (§4)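 Sprague-Dawley rats, n = 3 per experiment; solution in DMSO:PEG400 (1:9, v/v) given IV or oral; 5 mg/kg for both routes, and 30 mg/kg oral; plasma t1/2, Vss, clearance, Cmax, AUC and F% determined.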

[10] = Half life in Sprague-Dawley rat at 5 mg/kg, po; type: ADME, organism-based; conditions: in vivo; method in brief: as §4
[11] = Cmax in Sprague-Dawley rat at 5 mg/kg, po; type: ADME, organism-based; design: dose 5 mg/kg, route oral; conditions: in vivo; method in brief: as §4
[12] = AUC in Sprague-Dawley rat at 5 mg/kg, po; type: ADME, organism-based; conditions: in vivo; method in brief: as §4
[13] = Oral bioavailability in Sprague-Dawley rat at 5 mg/kg; type: ADME, organism-based; conditions: in vivo; method in brief: as §4
Hepatitis C virus [14] = assay: Antiviral activity against HCV genotype 1a H77 infected in human HuH7 cells harboring HCV subgenomic bicistronic replicon after 3 days by luciferase reporter gene assay; type: functional, cell-based, Hepacivirus hominis; conditions: genotype 1a H77, Huh-7, 72 h; method in brief: as §2
Hepatitis C virus [15] = assay: Antiviral activity against HCV genotype 1a H77 infected in human HuH7 cells harboring HCV subgenomic bicistronic replicon after 3 days in presence of 40% human plasma by luciferase reporter gene assay; type: functional, cell-based, Hepacivirus hominis; conditions: genotype 1a H77, Huh-7, 72 h; method in brief: as §2
[16] = Plasma concentration in Sprague-Dawley rat at 5 mg/kg, po up to 8 hrs; type: ADME, organism-based; method in brief: as §4
Rattus norvegicus = assay: Time at which plasma concentration stays above HCV genotype 1b Con1 replicon EC50 in Sprague-Dawley rat at 5 mg/kg, po
[17] = Ratio of plasma concentration in Sprague-Dawley rat at 5 mg/kg, po to EC50 for HCV genotype 1b Con1 infected in human HuH7 cells harboring HCV subgenomic bicistronic replicon

| Compound | pIC50 [1] | pIC50 [2] | pEC50 (Hepatitis C virus [3]) | pEC50 (Hepatitis C virus [4]) | Papp [5] | solubility ([6]; read-out: solubility) | remaining at 0.5 h [7] | remaining at 0.5 h [8] | clearance [9] | half-life [10] | Cmax [11] | AUC [12] | bioavailability [13] | pEC50 (Hepatitis C virus [14]) | solubility [6] | pEC50 (Hepatitis C virus [15]) | concentration at 8 h [16] | Time (Rattus norvegicus) | Ratio [17] |
| --- | --- | --- | --- | --- | --- | --- | --- | --- | --- | --- | --- | --- | --- | --- | --- | --- | --- | --- | --- |
| COc1c(CCc2ccc(NS(C)(=O)=O)cc2)cc(N2CCC(=O)NC2=O)cc1C(C)(C)C | 7.58 | 7.39 | 7.41 | 7.04 | 4.06 ×10⁻⁶ cm/s | 18.8 µM (≈ 8.9 µg/mL) | 2.5% | 1.6% | – | – | – | – | – | – | – | – | – | – | – |
| COc1c(C#Cc2ccc(NS(C)(=O)=O)cc2)cc(N2CCC(=O)NC2=O)cc1C(C)(C)C | 8.96 | 8.52 | 8.41 | 7.53 | 0.83 ×10⁻⁶ cm/s | 2.3 µM (≈ 1.08 µg/mL) | 35.8% | 50% | 31.7 mL/min/kg | 3 h | 60 ng/mL | 350 ng·h/mL | 14% | – | – | – | – | – | – |
| COc1c(C(=O)Nc2ccc(NS(C)(=O)=O)cc2)cc(N2CCC(=O)NC2=O)cc1C(C)(C)C | 7.97 | 7.66 | 7.72 | 7.66 | 0.25 ×10⁻⁶ cm/s | < 1.5 µM | > 85% | > 85% | 25 mL/min/kg | – | – | 50 ng·h/mL | – | – | – | – | – | – | – |
| COc1c(COc2ccc(NS(C)(=O)=O)cc2)cc(N2CCC(=O)NC2=O)cc1C(C)(C)C | 7.00 | 6.78 | 7.28 | 6.49 | 7.47 ×10⁻⁶ cm/s | 3 µM (≈ 1.43 µg/mL) | > 85% | 80% | – | – | – | – | – | – | – | – | – | – | – |
| COc1c(C(=O)N(C)c2ccc(NS(C)(=O)=O)cc2)cc(N2CCC(=O)NC2=O)cc1C(C)(C)C | 6.85 | 6.56 | 5.81 | – | 0.25 ×10⁻⁶ cm/s | > 50 µM | 64% | 83% | – | – | – | – | – | – | – | – | – | – | – |
| COc1c(NC(=O)c2ccc(NS(C)(=O)=O)cc2)cc(N2CCC(=O)NC2=O)cc1C(C)(C)C | 8.06 | 7.34 | 7.54 | 7.68 | 0.22 ×10⁻⁶ cm/s | 32.8 µM (≈ 16 µg/mL) | > 85% | > 85% | – | – | – | – | – | – | – | – | – | – | – |
| COc1c(CNc2ccc(NS(C)(=O)=O)cc2)cc(N2CCC(=O)NC2=O)cc1C(C)(C)C | 7.10 | 6.57 | 6.28 | – | 0.41 ×10⁻⁶ cm/s | 90.8 µM (≈ 43.1 µg/mL) | 67% | 58% | – | – | – | – | – | – | – | – | – | – | – |
| COc1c(/C=C/c2ccc(NS(C)(=O)=O)cc2)cc(-n2cc(F)c(=O)[nH]c2=O)cc1C(C)(C)C | – | – | 8.02 | 7.23 | – | 15.5 µM (≈ 7.56 µg/mL) | – | – | 14.2 mL/min/kg | 3.7 h | – | 3120 ng·h/mL | 52% | 7.05 | – | – | – | – | – |
| COc1c(/C=C(\C)c2ccc([N+](=O)[O-])cc2)cc(N2CCC(=O)NC2=O)cc1C(C)(C)C | 8.31 | 7.78 | 7.91 | 7.08 | 0.58 ×10⁻⁶ cm/s | < 2 µM | 18.5% | 36.5% | – | – | – | – | – | – | – | – | – | – | – |
| COc1c(C2CC2c2ccc(NS(C)(=O)=O)cc2)cc(N2CCC(=O)NC2=O)cc1C(C)(C)C (stereo unspecified) | 6.57 | 6.29 | 7.25 | 6.37 | 2.8 ×10⁻⁶ cm/s | 18.8 µM (≈ 9.13 µg/mL) | 26.5% | 32.3% | – | – | – | – | – | – | – | – | – | – | – |
| COc1c(/C=C/c2ccc(NS(C)(=O)=O)cc2)cc(N2CCC(=O)NC2=O)cc1C(C)(C)C | 9.52 | 9.15 | 8.96 | 8.51 | 0.92 ×10⁻⁶ cm/s | – | 48.1% | 33.5% | 10.7 mL/min/kg | 2.3 h | 260 ng/mL | 1520 ng·h/mL | 18% | 8.51 | 10.3 µM (≈ 4.86 µg/mL) | 7.30 | > 200 nM | 8 h | >60 |
| COc1c(/C=C/c2ccc(NS(C)(=O)=O)c(F)c2)cc(-n2ccc(=O)[nH]c2=O)cc1C(C)(C)C | – | – | 8.68 | 8.28 | – | 15.5 µM (≈ 7.56 µg/mL) | – | – | 6.33 mL/min/kg | 3.7 h | – | 10400 ng·h/mL | 76% | 7.86 | – | – | – | – | – |
